High-throughput results (PubChem BioAssay)
In the library only some 2.3% were active in any assay of this set; here they are far more common.
TRPC4 act – TRPC4 (mouse) channel activation; Q9QUQ5; HEK293 TRPC4beta/mu-opioid, Fluo4 calcium fluorescence; hits give high values; B-score at 10 µM; actives 0.49% (n = 310,000); AID 2237;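 active = B-score above 5 SD of library B-scores, and initial fluorescence ratio not above library mean plus 5 SD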;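 note: positive B-score marks a calcium rise read as TRPC4 activation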
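Assay system – TRPC4beta and mu-opioid receptor HEK293 stable cells · Measured by – Fluo4 fluorescence, kinetic · Schedule – dye loading 45 min room temperature, 110 s kinetic read · Read-out – B-scored integrated calcium fluorescence ratio · Controls – buffer and maximal DAMGO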
TRPC4 inh – inhibitors of mouse TRPC4 channel. Q9QUQ5. B-score at 10 µM. HEK293 TRPC4beta/mu-opioid, DAMGO-evoked Fluo4 calcium flux; hits give low values. actives 0.39% (n = 300,000);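 active = B-score over 3 SD under the library average, no early fluorescence shift, positive overall ratio signal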
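test system = HEK293 cells with stable TRPC4beta plus mu-opioid receptor expression | detection = Fluo4 Ca2+ flux fluorescence | read-out = integrated fluorescence ratio relative to baseline, converted to per-well B score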
TRPC4 potent – allosteric potentiators of mouse TRPC4 channel. Q9QUQ5. HEK293 TRPC4beta/mu-opioid, DAMGO EC20, Fluo-4 Ca2+ flux; hits give high values. B-score at 10 µM. actives 0.42% (n = 310,000). AID 2227;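 active = B-score of calcium response area above 5 SD of library B-scores, with initial fluorescence ratio within 5 SD of library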;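 note: B-score of integrated fluorescence ratio over time as area under calcium response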
TRPC6 activator – activators of mouse TRPC6 channel; Q61143; HEK293-TRPC6 membrane potential dye fluorescence; hits give high values; B-score at 10 µM; actives 0.13% (n = 310,000); AID 2550;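 active = B-score of the integrated fluorescence ratio above library mean plus 3 SD, and starting fluorescence ratio within library mean plus 5 SD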;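 note: higher score means more depolarization so channel activation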
Target sequence (Q61143 whole entry, looked up): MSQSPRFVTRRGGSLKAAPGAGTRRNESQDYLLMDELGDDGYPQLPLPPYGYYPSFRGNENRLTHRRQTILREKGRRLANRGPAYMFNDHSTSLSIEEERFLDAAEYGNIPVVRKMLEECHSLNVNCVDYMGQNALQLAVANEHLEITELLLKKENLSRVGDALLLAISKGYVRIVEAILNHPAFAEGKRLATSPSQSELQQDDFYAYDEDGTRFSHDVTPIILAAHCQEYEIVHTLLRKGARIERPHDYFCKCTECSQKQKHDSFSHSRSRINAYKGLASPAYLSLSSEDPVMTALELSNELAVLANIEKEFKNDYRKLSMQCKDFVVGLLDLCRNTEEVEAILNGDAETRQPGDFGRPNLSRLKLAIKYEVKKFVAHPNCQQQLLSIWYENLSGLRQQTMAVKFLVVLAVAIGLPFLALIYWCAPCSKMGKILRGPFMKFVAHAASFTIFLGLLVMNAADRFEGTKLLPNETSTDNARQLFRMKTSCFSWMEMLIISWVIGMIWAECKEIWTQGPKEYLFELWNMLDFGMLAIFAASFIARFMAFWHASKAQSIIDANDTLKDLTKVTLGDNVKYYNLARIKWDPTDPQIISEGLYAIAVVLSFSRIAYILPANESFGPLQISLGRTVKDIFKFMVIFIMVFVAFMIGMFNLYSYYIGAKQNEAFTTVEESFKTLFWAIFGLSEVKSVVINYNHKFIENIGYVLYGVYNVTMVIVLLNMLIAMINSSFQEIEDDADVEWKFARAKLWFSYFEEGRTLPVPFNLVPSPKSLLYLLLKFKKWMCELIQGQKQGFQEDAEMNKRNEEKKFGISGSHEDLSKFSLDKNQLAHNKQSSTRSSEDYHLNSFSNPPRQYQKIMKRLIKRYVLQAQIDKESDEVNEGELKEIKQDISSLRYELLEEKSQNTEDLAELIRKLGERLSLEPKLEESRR
TRPC6 inhibitor – mouse TRPC6 channel inhibition; HEK293-TRPC6, membrane potential dye, ACh-evoked depolarization; hits give low values; B-score at 10 µM; actives 1.1% (n = 310,000); AID 2553;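 active = B-score under library mean minus 3 SD, initial fluorescence not abnormally high, positive integrated signal ratio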;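 note: B-score derived from integrated fluorescence ratio over the kinetic read; more negative B-score means stronger inhibition of depolarization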
TRPC4 spec 2 – second selectivity test of TRPC6 inhibitors: effect on mouse TRPC4 | actives 42% (n = 920) | shares compounds with TRPC6 inhibitor | HEK293 TRPC4/MOR, membrane potential dye fluorescence; channel activated by saturating DAMGO dose | inhibition, % at 10 µM | AID 2776;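 active = compounds whose fluorescence signal differed from control wells by over 3 SD, either direction, in both duplicate plates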
TRPC4 spec – selectivity of TRPC6 inhibitors: effect on mouse TRPC4. HEK293 TRPC4/mu-opioid, membrane potential fluorescence. actives 61% (n = 920). activity change, negative = inhibition, % at 10 µM. shares compounds with TRPC6 inhibitor;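 active = rise or fall in signal beyond 3 SD of buffer-only wells in both replicate plates, either sign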;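 note: integrated kinetic ratio of fluorescence range over baseline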
HEK293 MPD ctr 2-1 – second counter-screen for TRPC6 inhibitors: parental HEK293 cells; shares compounds with TRPC6 inhibitor; parental HEK293 membrane potential dye fluorescence; maximal acetylcholine challenge after compound addition; signal change vs control, % at 10 µM; actives 31% (n = 920); AID 2779;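 active = membrane potential signal moving either way by over 3 SD of the maximum-effect control, in both duplicate plates, meaning non-specific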
HEK293 MPD ctr-1 – parental HEK293 nonspecific activity of TRPC6 inhibitors; shares compounds with TRPC6 inhibitor; parental HEK293 membrane potential dye fluorescence; membrane potential signal change, % at 10 µM; actives 60% (n = 920);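 active = membrane potential signal shifting up or down by more than 3 SD of buffer-only wells, on both duplicate plates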
HEK293 MPD ctr-2 – checks TRPC6 modulator effects in parental HEK293 cells; shares compounds with TRPC6 inhibitor; membrane potential dye fluorescence; membrane potential signal change, % at 10 µM; actives 51% (n = 2,400); AID 488924;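 active = membrane potential signal moves up or down beyond 5 SD from buffer-only wells, on both duplicate plates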
HEK293 MPD ctr 2-2 – second counter-screen for TRPC6 modulators: effect in parental HEK293 cells | shares compounds with TRPC6 inhibitor | membrane potential dye fluorescence; after compound, maximal acetylcholine stimulation | inhibition, % at 10 µM | actives 14% (n = 2,400);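 active = membrane potential signal drops by more than 5 SD from the mean control signal, in both duplicate plates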;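 note: plate controls were acetylcholine ECmax control wells for no effect and buffer only wells for full effect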
TRPC4 ctr mod – selectivity of TRPC6 modulators against mouse TRPC4 | shares compounds with TRPC6 inhibitor | HEK293 TRPC4/mu-opioid, membrane potential fluorescence | percent change from control (negative = decrease, positive = increase), % at 10 µM | actives 69% (n = 2,400) | AID 488927;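 active = membrane potential signal moved up or down beyond 5 SD of buffer control wells, in both duplicate plates, actives on both sides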;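 note: plate controls were assay buffer wells for no effect and DAMGO maximal-effect wells for full effect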
TRPC4 ctr inh 2 – second selectivity test of TRPC6 modulators against mouse TRPC4 | actives 55% (n = 2,400) | HEK293 TRPC4/mu-opioid, membrane potential dye fluorescence; stimulated with maximal-effect DAMGO | inhibition, % at 10 µM | shares compounds with TRPC6 inhibitor;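 active = drop in membrane potential signal beyond 5 SD of the control wells in both duplicate plates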;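 note: TRPC4 counter screen for TRPC6 hits run under conditions tuned for TRPC6 not TRPC4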
TRPC6 block conf – mouse TRPC6 inhibitor confirmation; shares compounds with TRPC6 inhibitor; HEK293-TRPC6, membrane potential dye, ACh-evoked depolarization; inhibition, % at 10 µM; AID 488960; actives 43% (n = 3,300);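 active = fluorescence ratio falls more than 5 SD below the full-stimulation control mean, in both duplicate runs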;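 note: integrated fluorescence ratio of peak minus minimum over baseline after agonist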
TRPC6 act confirm – mouse TRPC6 activator confirmation | HEK293-TRPC6 membrane potential dye fluorescence, FDSS | shares compounds with TRPC6 inhibitor | actives 11% (n = 2,800) | activation, % at 10 µM;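 active = ratio signal rise beyond 5 SD above unstimulated control wells' mean, seen in both duplicate runs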;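 note: plate controls were buffer EC0 wells for no effect and acetylcholine ECmax response for full effect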
* = called active by the depositor; i = inactive; x = no result given; + = active, no number.

SMILES	TRPC4 act	TRPC4 inh	TRPC4 potent	TRPC6 activator	TRPC6 inhibitor	HEK293 MPD ctr-2	HEK293 MPD ctr 2-2	TRPC4 ctr mod	TRPC4 ctr inh 2	TRPC6 block conf	TRPC6 act confirm	others
COc1ccc(Nc2nc(N)c3ccccc3n2)c(OC)c1	i	-7*	i	i	-10*	-202.5%*	85.5%*	-41.5%*	92.0%*	90.5%*	i
COc1ccc(NC(=O)CSc2nnc(-c3cccs3)n2N)c(OC)c1	i	i	i	i	i	x	x	x	x	x	x
COc1ccc(Nc2cc(C)nc3c(C)cccc23)cc1OC	i	i	i	i	-5.05*	-145.0%*	i	-30.5%*	55.0%*	44.0%*	i
COc1cccc(CN2CCC(n3nccc3NC(=O)CCOc3ccccc3)CC2)c1	i	i	i	i	i	x	x	x	x	x	x
N#Cc1c(Cl)nsc1NC(=O)c1ccccc1	i	i	i	i	-5.29*	255.5%*	i	101.0%*	79.5%*	71.0%*	x
Cc1ccc(C)c2[nH]c(=O)c(CN(CCN3CCCC3)C(=O)Nc3cccc(Cl)c3)cc12	i	i	i	i	-6.81*	i	67.0%*	i	80.5%*	59.5%*	i
CCOCCCNC(=S)N1C2CCC1CC(NC(=O)Nc1ccc(C(=O)OCC)cc1)C2 (stereo not given)	i	i	i	i	-7.17*	i	i	i	i	66.5%*	x
COc1ccc(-c2c(NC(=O)c3ccco3)n(-c3ccccc3)nc(C)c2=O)cc1	i	i	i	i	i	x	x	x	x	x	x
CC(C)CN(C(=O)c1ccc(C(F)(F)F)cc1)c1c(N)n(CC(C)C)c(=O)[nH]c1=O	i	i	i	i	i	x	x	x	x	x	x
O=C(Oc1ccccc1Cl)c1ccc2c(=O)n3c(nc2c1)CCC3	i	i	i	i	-5.43*	i	i	i	i	i	i
COC(=O)Cc1ccc(OC(=O)CCS(=O)(=O)c2ccc(C)cc2)cc1	i	i	i	i	i	x	x	x	x	x	x
CN(C)c1ccc(N=C/C=C2\N(C)c3ccccc3C2(C)C)cc1	i	i	i	i	-6.58*	i	i	-16.0%*	53.0%*	58.5%*	i
COc1ccc(OCC(O)CNC(=O)c2ccc(OC)cc2)cc1 (stereo not given)	i	i	i	i	i	x	x	x	x	x	x
CCN(CC)CCSc1nnc2c3cc(C)ccc3n(Cc3ccccc3)c2n1	i	i	i	i	-7.12*	x	x	x	x	i	i	TRPC4 spec 2=27.0%*;TRPC4 spec=13.9%*;HEK293 MPD ctr 2-1=i;HEK293 MPD ctr-1=-213.0%*
Fc1ccc(Nc2nnc(C(F)(F)F)s2)cc1Cl	i	i	i	i	-8.78*	x	x	x	x	61.0%*	i	TRPC4 spec 2=i;TRPC4 spec=i;HEK293 MPD ctr 2-1=i;HEK293 MPD ctr-1=i
NNC(=O)c1csc(-c2ccc(C(F)(F)F)cc2Cl)n1	i	i	i	i	i	x	x	x	x	x	x
O=C(Nc1ccnn1C1CCN(C2CCCC2)CC1)c1ccccc1	i	i	i	i	i	x	x	x	x	x	x
CCN(CC)CCNC(=O)c1ccc(NC(=O)c2cccc(S(=O)(=O)Nc3ccc(C)cc3)c2)cc1	i	i	i	i	-9.71*	x	x	x	x	56.1%*	i	TRPC4 spec 2=i;TRPC4 spec=i;HEK293 MPD ctr 2-1=41.0%*;HEK293 MPD ctr-1=i
COc1ccc(Cl)cc1NC(=O)NCC1CCN(Cc2cc(C)ccc2C)CC1	i	i	i	i	i	x	x	x	x	x	x
CC(=Nc1ccccc1)c1sc2ccccc2c1O	i	i	i	12.7*	i	395.0%*	i	56.0%*	i	i	115.5%*
CCCNC(=O)COC(=O)c1c2c(nc3ccccc13)CCC2	i	i	i	i	i	x	x	x	x	x	x
CCOC(=O)c1[nH]c2ccc(F)cc2c1NC(=O)CN1CCN(C/C=C/c2ccccc2)CC1	i	i	i	i	-11.8*	x	x	x	x	87.9%*	i	TRPC4 spec 2=40.0%*;TRPC4 spec=-20.9%*;HEK293 MPD ctr 2-1=i;HEK293 MPD ctr-1=-246.5%*
CCC(=O)N/N=C/c1ccc(-c2ccc([N+](=O)[O-])cc2)o1	i	i	i	i	i	x	x	x	x	x	x
CCN(CC)CCOc1ccc(/C(=C(\Cl)c2ccccc2)c2ccccc2)cc1	i	i	i	i	i	x	x	x	x	x	x
Cc1ccc(CNc2ccc3c(c2)nc(C)n3C)cc1	i	i	i	i	-8.06*	x	x	x	x	66.0%*	i	TRPC4 spec 2=50.5%*;TRPC4 spec=-14.6%*;HEK293 MPD ctr 2-1=i;HEK293 MPD ctr-1=-175.5%*
Nc1c2c(nc3ccn(-c4ccccc4)c(=O)c13)CCCCC2	i	i	i	i	-5.36*	-151.0%*	i	-28.5%*	37.5%*	i	i
Cc1ccc2nc(SCC(=O)Nc3ccc(F)cc3F)nc(=O)n2c1	i	i	i	i	i	x	x	x	x	x	x
CN(C)C(=O)C(CCN1CCC(O)(c2ccc(Cl)cc2)CC1)(c1ccccc1)c1ccccc1	50*	i	i	i	-5.44*	115.0%*	i	78.5%*	112.5%*	61.0%*	x
